UPR XBP1 act – activators of adaptive XBP1 UPR arm, primary screen, cell-based, CHO-XBP1 luciferase reporter, luminescence, uHTS; IRE1-XBP1 UPR activation; percent of tunicamycin response, DMSO as zero; activation, % at 20 µM; hit rate 0.33% among 330,000; AID 463104, 2010;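 active means versus positive control, 20 µM dose yields 30% or more activation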;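 further: 100% = tunicamycin at 10 µg/mL and 0% = DMSO only wells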
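incubation = overnight seeding at 37 °C, 6 h compound treatment at 37 °C | assay system = CHO-XBP1 cells stably carrying IRE1-XBP1-driven luciferase reporter | input = 1000 cells per well | detection = luciferase luminescence | dosing = single point, 20 µM final compound, 1% DMSO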
HCV NS3 hel inh – inhibitors of HCV NS3 helicase, primary screen, biochemical, Cy5 molecular beacon fluorescence. Hepatitis C virus NS3 helicase. NS3 helicase DNA unwinding. inhibition, % at 10.9 µM. hit rate 0.56% among 290,000;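 active means inhibition above the mean of all tested compounds plus 3 SD, set per campaign, cut at about 35% in these data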;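 further: 0% = DMSO wells and 100% = thioflavine S control wells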
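assay system = NS3 helicase fragment of HCV | buffer or medium = MOPS pH 6.5, MgCl2, DTT, Tween20, BSA | timing = 60 min unwinding reaction at 25 °C after ATP addition | signal = Cy5 beacon fluorescence read at start and 1 h | read-out basis = % inhibition of unwinding | control set = low DMSO, high thioflavine S at 110 µM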
p97 inhibitor – inhibitors of human p97 ATPase, primary screen, biochemical | hit rate 0.42% among 220,000 | inhibition, % at 8 µM | Transitional endoplasmic reticulum ATPase (Homo sapiens), P55072 | AID 1481, 2009 | recombinant p97 ATPase, Kinase-Glo ATP luminescence, 3 h; in the data active means inhibition above about 15%;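 further: 0% = DMSO vehicle and 100% = wells lacking enzyme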
Target sequence (P55072 whole entry, looked up): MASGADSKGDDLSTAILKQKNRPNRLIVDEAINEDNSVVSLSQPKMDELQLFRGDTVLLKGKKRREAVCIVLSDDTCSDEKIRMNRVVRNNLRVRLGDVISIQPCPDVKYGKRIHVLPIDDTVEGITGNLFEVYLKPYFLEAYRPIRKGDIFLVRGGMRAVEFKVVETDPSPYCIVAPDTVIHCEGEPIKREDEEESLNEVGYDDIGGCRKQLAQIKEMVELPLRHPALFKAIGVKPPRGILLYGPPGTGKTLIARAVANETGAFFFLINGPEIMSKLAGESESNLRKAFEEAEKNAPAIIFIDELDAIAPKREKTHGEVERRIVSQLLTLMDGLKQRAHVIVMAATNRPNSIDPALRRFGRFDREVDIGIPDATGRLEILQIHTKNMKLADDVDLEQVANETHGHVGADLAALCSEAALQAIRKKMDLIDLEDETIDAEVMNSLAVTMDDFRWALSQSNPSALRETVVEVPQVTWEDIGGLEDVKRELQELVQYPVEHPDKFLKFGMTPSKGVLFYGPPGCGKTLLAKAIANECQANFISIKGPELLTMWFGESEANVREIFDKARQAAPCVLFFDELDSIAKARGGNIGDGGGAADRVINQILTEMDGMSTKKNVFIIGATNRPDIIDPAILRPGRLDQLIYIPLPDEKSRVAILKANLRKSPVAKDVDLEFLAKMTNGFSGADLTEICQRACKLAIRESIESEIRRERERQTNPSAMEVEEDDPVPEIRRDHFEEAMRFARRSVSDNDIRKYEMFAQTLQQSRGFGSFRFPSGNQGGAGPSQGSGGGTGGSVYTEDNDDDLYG
M18AAP inhibitor – PfM18AAP inhibitors, malaria aminopeptidase, primary screen, biochemical, QFRET, recombinant enzyme; M18 aspartyl aminopeptidase (Plasmodium falciparum 3D7); hit rate 1.2% among 290,000; inhibition, % at 7.35 µM; H-Glu-NHMec fluorogenic cleavage; AID 1822, 2009;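 active means inhibition above the campaign mean inhibition over all tested compounds plus 3 SD, cut at about 28% in these data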;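 further: 0% = plate median of test compound wells and 100% = 2 mM ZnCl2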
CHOP inhibitor – inhibitors of CHOP promoter induction, primary screen, cell-based, unfolded protein response, luciferase reporter; CHO-K1 CHOP-promoter luciferase, tunicamycin-induced, 15-18 h; inhibition, % at 10 µM; hit rate 3.8% among 220,000; AID 2732, 2010;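 active means compounds that reduced the stress-induced luciferase reporter signal by more than about 70% of percent inhibition, limit read from the data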;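 further: 0% = tunicamycin plus vehicle and 100% = wells without tunicamycin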
CHOP UPR activ – activators of apoptotic CHOP UPR arm, primary screen, cell-based, CHO-CHOP luciferase reporter, luminescence, uHTS; hit rate 0.34% among 330,000; UPR activation; percent of tunicamycin response over DMSO baseline; AID 449763, 2010; activation, % at 10 µM;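 active means at 10 µM dose, activation of 40% or more, normalized to positive control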;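 further: 100% = tunicamycin at 10 µg/mL and 0% = DMSO alone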
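System: CHO CHOP reporter cells. Amount: 500 cells per well. Buffer or medium: F12 medium, 10% FBS. Compound dosing: one dose, 10 µM in 0.5% DMSO. Incubation: 6 h compound exposure at 37 °C after overnight seeding. Technique: Steady-Glo luciferase luminescence. Benchmarks: tunicamycin and DMSO controls.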
Active calls of the source: *; . = not tested or not shown. In the library only some 4.5% were active in any assay of this set; here they are far more common.

SMILES	UPR XBP1 act	HCV NS3 hel inh	p97 inhibitor	M18AAP inhibitor	CHOP inhibitor	CHOP UPR activ
COc1cc2c(cc1OC)C(c1ccc(-c3ccc(Cl)c(Cl)c3)o1)=NCC2	5	-9	3	2	80*	1
O=C(NCCCCCCNC(=O)c1cncc(O)c1)c1cncc(O)c1	1	5	1	0	-5	1
FC(F)(F)c1cc(-c2ccc(Cl)cc2)nc(NCc2cccnc2)n1	0	3	3	0	89*	1
CCC1(C)CC(CCNS(=O)(=O)c2ccc(C)cc2)(c2ccc(C)cc2)CCO1 (stereo unspecified)	-6	-12	-4	5	73*	-2
c1ccc(Nc2cccc3c(Nc4ccccc4)cccc23)cc1	0	-2	7	4	79*	3
Cc1cc2ncn(C(=O)c3c(-c4ccccc4Cl)noc3C)c2cc1C	-2	4	-2	-4	76*	-1
Cc1cc(C)cc(Nc2cc(=O)n(C3CCCCC3)c(=O)[nH]2)c1	-6	1	4	5	87*	0
O=S(=O)(c1ccc2ccccc2c1)N(CC1CO1)c1ccccc1 (stereo unspecified)	-2	10	-5	-7	17	-1
O=C(NC1CCCCC1)C(c1cccs1)N(C(=O)Cc1c[nH]c2ccccc12)c1ccc(F)cc1 (stereo unspecified)	6	5	-1	-8	91*	-1
COc1ccccc1/C=c1\sc2nc(-c3ccccc3OC)nn2c1=O	-2	24	-7	-7	-25	0
COc1cc(/C=C2\C(C)=C(C#N)c3nc(N)c(C#N)c(C)c32)ccc1OCC(=O)O	-2	12	5	13	1	-2
CS/C(=N\S(=O)(=O)c1ccc(Cl)cc1)c1ccccc1	0	1	4	-4	77*	-1
COc1ccc(N2CSC3=C(C#N)C(c4cccs4)CC(=O)N3C2)cc1 (stereo unspecified)	3	21	9	43*	-2	0
O=c1c2cc(Cl)ccc2nc(-c2ccc(Cl)c(Cl)c2)n1O	10	10	4	6	102*	2
COc1ccc(CCC(=O)N2CCN(S(=O)(=O)c3cccc(Cl)c3)CC2)cc1	-1	.	.	.	.	0
CCc1cccc2c(C(=O)COC(=O)c3ccc([N+](=O)[O-])s3)c[nH]c12	5	-26	11	4	73*	0
O=C(CSc1nc(C(F)(F)F)cc(=O)[nH]1)Nc1nccs1	2	.	.	.	.	0
CCOc1ccc(/C=N/NC(=O)COc2ccccc2-c2ccccc2)cc1	-4	-4	-1	6	78*	-1
COc1ccc(CCNC(=O)CCS(=O)(=O)c2cccc3nsnc23)cc1OC	-1	6	3	-1	78*	-1
COc1ccccc1-c1nn2c(=O)cc(C)nc2s1	4	0	6	2	-25	5
N#C/C(=C(/O)COC(=O)CCCNC(=O)c1ccc(Cl)cc1)c1nc2ccccc2[nH]1	-2	9	-2	-7	-5	4
Cc1ccc(SCc2cc(=O)[nH]c(N3CCN(Cc4ccc5c(c4)OCO5)CC3)n2)cc1	-4	0	-2	-1	75*	0
C=C(C)c1cccc(C(C)(C)NC(=O)Nc2ccc(Cl)cn2)c1	-1	-8	-8	3	78*	1
CCC1(O)CC2CN(CCc3c([nH]c4ccccc34)[C@@](C(=O)OC)(c3cc4c(cc3OC)N(C)C3[C@]45CCN4CC=C[C@@](CC)([C@@H](OC(C)=O)[C@]3(O)C(=O)OC)[C@H]45)C2)C1 (stereo partly specified)	.	.	.	.	-5	.
COc1cccc(C(=O)NCC(c2ccco2)N2CCOCC2)c1 (stereo unspecified)	1	.	.	.	.	4
SMILES	UPR XBP1 act	HCV NS3 hel inh	p97 inhibitor	M18AAP inhibitor	CHOP inhibitor	CHOP UPR activ
C[n+]1cccc2ccc3c(c21)OC(N)=C(C#N)C3c1ccccc1 (stereo unspecified)	-1	34	6	10	-18	0
O=C(CSc1cccc(C(F)(F)F)c1)N1CCN(S(=O)(=O)c2ccccc2)CC1	-6	5	1	4	81*	0
Cc1ccc(C(=O)CSc2nc3ccccc3c(=O)[nH]2)cc1	0	-4	-3	4	-2	-2
CCOC(=O)C1=C(O)/C(=C/c2ccc(OCC(=O)O)c(OCC)c2)SC1=Nc1ccc(OC)cc1	-3	13	-2	6	12	1
COc1ccc(S(=O)(=O)N2CCC3(CC2)OCCN3S(=O)(=O)c2ccccc2)cc1OC	-4	.	.	.	.	-2
Cc1ccc(CNc2nc3ccccc3s2)s1	-8	-6	2	4	74*	-4
O=C(OCc1nnc(-c2ccccc2)o1)c1ccc2c(c1)OCCO2	0	3	-4	2	76*	1
CCNc1nc(NC(C)C)nc(N(C#N)CCOc2ccc(Cl)cc2Cl)n1	-2	-42	-6	4	76*	-2
C=CCSc1nc2ccccc2n1C(=O)/C=C/c1ccc(OC)c(OC)c1	.	-1	6	2	109*	.
CCCOc1cccc(-c2cc(C(=O)N/N=C/c3ccccn3)c3ccccc3n2)c1	-2	-21	.	-7	.	296*
O=C(Nc1nc2ccccc2s1)c1cnccn1	-5	1	-7	0	43	-1
COc1cc(Cl)c(C)cc1NC(=O)CSc1ccc(C)cc1	0	2	2	0	74*	-2
O=C(NCc1ccco1)c1cc2ccc(O)cc2oc1=O	-6	10	-13	28*	-6	4
Nc1ccccc1C(O)(Cc1ccccc1)c1ccccc1 (stereo unspecified)	5	12	.	-2	.	-4
COC(=O)c1ccc(NC(=S)N2CCN(Cc3ccccc3)CC2)cc1	3	-3	-2	1	24	-2
CCOc1ccc(OCC(O)CNC2CCN(Cc3ccccc3)CC2)cc1 (stereo unspecified)	-4	-12	-1	-6	-30	-1
N#CC1=C(SCC(=O)NC2CC2)NC(=O)C(C#N)C12CCCCC2 (stereo unspecified)	-2	-6	-2	3	-11	0
Cc1ccc(Nc2cc(C)nc3ncnn23)cc1	1	-4	.	-5	.	1
CC1CC(C)CN(CC(C)(C)NS(=O)(=O)c2ccc(Cl)cc2)C1 (stereo unspecified)	0	-1	-10	3	94*	2
C/C(=N\NC(=S)NCCc1ccccc1)c1ccc(Cl)cc1Cl	4	21	.	3	.	-1
CCOC(=O)c1c(-c2ccccc2)oc2ccc(O)cc12	1	-2	.	0	.	0
Cc1cccc(CC(=O)Nc2ccc(C(=O)N3CCOCC3)cc2)c1	-4	4	.	-2	.	4

Screens deposited in PubChem BioAssay by several laboratories.
